This note sets out measurements from article PMC3103606 (Chemico-biological interactions, 2011).

Holding throughout (format): biochemical
The target in test [1] is T1, ALDH3A1 (Homo sapiens, UniProt P30838).
T1 sequence (P30838 1-453): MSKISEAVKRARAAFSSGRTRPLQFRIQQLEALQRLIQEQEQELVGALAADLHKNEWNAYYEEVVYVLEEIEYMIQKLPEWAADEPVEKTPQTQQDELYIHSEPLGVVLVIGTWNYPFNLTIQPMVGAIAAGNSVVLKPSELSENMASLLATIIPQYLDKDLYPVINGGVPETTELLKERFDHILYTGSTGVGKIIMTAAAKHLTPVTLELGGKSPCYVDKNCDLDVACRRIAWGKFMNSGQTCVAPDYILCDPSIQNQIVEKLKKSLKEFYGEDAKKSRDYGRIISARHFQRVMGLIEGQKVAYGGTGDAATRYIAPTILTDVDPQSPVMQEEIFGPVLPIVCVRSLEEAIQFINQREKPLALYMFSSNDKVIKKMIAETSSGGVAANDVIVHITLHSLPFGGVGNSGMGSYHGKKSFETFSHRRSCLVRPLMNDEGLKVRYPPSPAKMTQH
Kind of test: ALDH3A1 esterase assay. Particulars: read-out: (Esterase assay) IC50; ALDH3A1, 0.8 mM para-nitrophenylacetate, pH 7.5. Put shortly:
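Reactions used nickel-NTA/Q-sepharose-purified recombinant ALDH3A1 at 180 nM in 25 mM sodium HEPES. Inhibitor was preincubated with enzyme for 2 min, and 0.8 mM para-nitrophenylacetate then started the reaction. para-Nitrophenol formation was read spectrophotometrically at 405 nm (ε 18,000 M−1cm−1).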

Test [2] concerns the target T1, ALDH3A1. In words: ALDH3A1 dehydrogenase assay. Particulars: read-out: (Dehydrogenase assay) IC50; ALDH3A1, 1 mM benzaldehyde, […] NADP+, pH 7.5.
The target in another test is T2, ALDH1A1 (Homo sapiens, UniProt P00352).
T2 sequence (P00352 1-501): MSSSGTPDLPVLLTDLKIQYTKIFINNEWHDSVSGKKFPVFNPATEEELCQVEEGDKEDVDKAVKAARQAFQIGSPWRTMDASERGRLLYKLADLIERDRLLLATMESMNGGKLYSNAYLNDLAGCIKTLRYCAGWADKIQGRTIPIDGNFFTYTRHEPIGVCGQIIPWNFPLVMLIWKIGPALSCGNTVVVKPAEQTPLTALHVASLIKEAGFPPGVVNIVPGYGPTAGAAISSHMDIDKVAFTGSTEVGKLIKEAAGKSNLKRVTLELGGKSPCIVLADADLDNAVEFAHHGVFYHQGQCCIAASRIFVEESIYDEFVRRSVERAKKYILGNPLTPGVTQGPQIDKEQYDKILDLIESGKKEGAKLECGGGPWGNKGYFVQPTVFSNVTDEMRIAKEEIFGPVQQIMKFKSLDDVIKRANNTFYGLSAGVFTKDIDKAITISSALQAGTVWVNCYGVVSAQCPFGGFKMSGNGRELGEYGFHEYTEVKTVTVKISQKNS
In words: Isoenzyme selectivity: ALDH1A1 dehydrogenase activity. Conditions: 10 μM concentration, aldehyde oxidation.

A further test addresses T3, ALDH2 (Homo sapiens, UniProt P05091).
T3 sequence (P05091 18-517): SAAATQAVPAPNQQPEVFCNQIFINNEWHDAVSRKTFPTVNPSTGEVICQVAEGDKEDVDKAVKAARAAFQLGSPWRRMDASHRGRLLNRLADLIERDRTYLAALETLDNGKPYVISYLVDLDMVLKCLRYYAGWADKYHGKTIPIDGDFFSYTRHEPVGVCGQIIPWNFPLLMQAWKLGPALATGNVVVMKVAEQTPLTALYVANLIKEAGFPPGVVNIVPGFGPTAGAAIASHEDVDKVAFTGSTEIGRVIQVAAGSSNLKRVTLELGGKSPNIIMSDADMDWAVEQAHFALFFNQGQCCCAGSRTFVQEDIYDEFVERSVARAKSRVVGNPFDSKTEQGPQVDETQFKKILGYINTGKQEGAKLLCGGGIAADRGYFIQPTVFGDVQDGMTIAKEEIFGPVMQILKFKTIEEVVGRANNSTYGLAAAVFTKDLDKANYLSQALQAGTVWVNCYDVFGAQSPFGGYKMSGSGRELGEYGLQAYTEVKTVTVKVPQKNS
In words: Isoenzyme selectivity: ALDH2 dehydrogenase activity. Conditions: 10 μM concentration, aldehyde oxidation.

In general, IC50 refers to the concentration needed to halve the response being measured. As to `CCSc1nnc2c(n1)OC(C(=O)c1ccc(OC)cc1)Nc1ccccc1-2` (centres unmarked) [CD5], the IC50 turned out to be 1 µM on ALDH3A1 [1] and 1.5 µM at ALDH3A1 [2].
For `CC(=O)Nc1ccc(Nc2ccc(S(C)(=O)=O)cc2[N+](=O)[O-])cc1` [CB29], the “inhibition of ALDH1A1” value against ALDH1A1 was “less than 10%”. The “inhibition of ALDH2” value at ALDH2 is “less than 10%”. The half-maximal inhibitory concentration (IC50) at ALDH3A1 [1] is 0.5 µM; at ALDH3A1 [2], 5 µM.
Consider `CCOC(=O)CN1C(=O)C(O)(CC(=O)c2ccncc2)c2ccccc21` (centres unmarked) [CD8], for which the results for the IC50 at ALDH3A1 [1] and on ALDH3A1 [2] were 2.2 µM and 6.3 µM, respectively.
